Consider 15 compounds from ChEMBL document CHEMBL4406874, “One-pot synthesis of novel tert-butyl-4-substituted phenyl-1H-1,2,3-triazolo piperazine/piperidine carboxylates, potential GPR119 agonists” (Bioorg Med Chem Lett, 2019).

The structures appear in SMILES notation.

For the assay, the target named is T1, Glucose-dependent insulinotropic receptor (Homo sapiens, UniProt Q8TDV5).
T1 sequence (Q8TDV5 whole entry): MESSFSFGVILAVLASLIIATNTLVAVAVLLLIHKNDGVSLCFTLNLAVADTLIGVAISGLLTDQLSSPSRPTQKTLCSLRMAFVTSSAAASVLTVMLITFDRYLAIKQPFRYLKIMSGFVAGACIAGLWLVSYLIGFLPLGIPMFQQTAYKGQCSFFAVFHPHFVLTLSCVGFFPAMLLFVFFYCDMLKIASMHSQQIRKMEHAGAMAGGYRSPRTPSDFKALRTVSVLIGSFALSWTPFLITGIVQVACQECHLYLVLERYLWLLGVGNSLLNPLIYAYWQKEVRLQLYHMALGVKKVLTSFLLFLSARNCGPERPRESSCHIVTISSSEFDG
Description: Agonist activity at recombinant human GPR119 expressed in HEK293 cells after 24 hrs by steady-glo luciferase assay. In kind it is cell-based. In short, it runs like this: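 HEK-293 cells stably carrying GPR119 plus a CRE-luciferase reporter, seeded at 10,000 cells/well and cultured 24 h before compound addition at 0.1 nM to 1mM. DMSO served as negative control and AR231453 as reference agonist. Luciferase signal was read after a further 24 h as a surrogate for cAMP elevation.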
On to `CC(C)(C)OC(=O)N1CCN(C(=O)c2cn(-c3ccc(C#N)cc3F)nn2)CC1`, for which the EC50 (in general, the concentration giving half of the maximal effect) was 4.21 nM.

On to `CC(C)(C)OC(=O)N1CCN(C(=O)c2cn(-c3ccc(S(C)(=O)=O)cc3)nn2)CC1`, for which the EC50 amounted to 3.12 nM. Next, `CC(C)(C)OC(=O)N1CCN(C(=O)c2cn(-c3ccc(C(F)(F)F)cc3Cl)nn2)CC1`: 8.78 nM; `CC(C)(C)OC(=O)N1CCC(OC(=O)c2cn(-c3ccc(S(C)(=O)=O)cc3F)nn2)CC1`: 14 nM. As for `CC(C)(C)OC(=O)N1CCN(C(=O)c2cn(-c3ccc(Cl)c(C(F)(F)F)c3)nn2)CC1`, the EC50 came out at 12.3 nM. The value for `CC(C)(C)OC(=O)N1CCN(C(=O)c2cn(-c3nc4ccccc4s3)nn2)CC1` was 7.12 nM. For the compound `CC(C)(C)OC(=O)N1CCC(OC(=O)c2cn(-c3ccc(Cl)c(C(F)(F)F)c3)nn2)CC1`, the EC50 came to 12.3 nM. Turning to `CC(C)(C)OC(=O)N1CCN(C(=O)c2cn(-c3ccc(S(C)(=O)=O)cc3F)nn2)CC1`, the EC50 amounted to 12.4 nM. Next, `CC(C)(C)OC(=O)N1CCN(C(=O)c2cn(-c3ccc(C(F)(F)F)cc3)nn2)CC1`: 13.6 nM; `CC(C)(C)OC(=O)N1CCC(OC(=O)c2cn(-c3ccc(C(F)(F)F)cc3Cl)nn2)CC1`: 11.1 nM; `CC(C)(C)OC(=O)N1CCC(OC(=O)c2cn(-c3ccc(S(C)(=O)=O)cc3)nn2)CC1`: 3.67 nM.

On to `CC(C)(C)OC(=O)N1CCC(OC(=O)c2cn(-c3nc4ccccc4s3)nn2)CC1`, for which the half-maximal effective concentration (EC50) is 8.17 nM. Take `CC(C)(C)OC(=O)N1CCC(OC(=O)c2cn(-c3ccc(C#N)cc3F)nn2)CC1`: the EC50 turned out to be 3.59 nM. Next, `CC(C)(C)OC(=O)N1CCC(OC(=O)c2cn(-c3ccc(C(F)(F)F)cc3)nn2)CC1`: 10.4 nM; `CC(C)c1noc(C2CCN(c3ncnc(Nc4ccc(S(C)(=O)=O)cc4F)c3[N+](=O)[O-])CC2)n1`: 4.78 nM.
